≈ marks a conversion by molar mass, not a printed value. Calls of active or inactive are those of the source. No cut-off for these calls is given here.
Columns and labels:
Rattus norvegicus [1] = experiment: Effect on hematology in Sprague-Dawley rat assessed as increase in red blood cells at 600 mg/kg/day, po after 14 days; assay type: ADME, organism-based; parameters: route oral; details: in vivo, 336 h
Procedure, shortened: (§1)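 Female Sprague-Dawley rats received vehicle or drug by oral gavage daily for 14 days, at doses of 40-1000 (mg/kg)/day across the studies. End points were moribundity or lethality, hematology (RBC, hemoglobin, hematocrit, reticulocytes), bone marrow M:E ratio and plasma AUC(0-24).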

Moraxella catarrhalis = experiment: Antibacterial activity against Moraxella catarrhalis by microbroth technology; assay type: functional
Procedure, shortened: (§2)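 MIC determined by broth microdilution, reported in µg/mL.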

[2] = target: T1, Amine oxidase [flavin-containing] A (Homo sapiens, UniProt P21397); experiment: Inhibition of human recombinant MAOA
T1 sequence (P21397 whole entry): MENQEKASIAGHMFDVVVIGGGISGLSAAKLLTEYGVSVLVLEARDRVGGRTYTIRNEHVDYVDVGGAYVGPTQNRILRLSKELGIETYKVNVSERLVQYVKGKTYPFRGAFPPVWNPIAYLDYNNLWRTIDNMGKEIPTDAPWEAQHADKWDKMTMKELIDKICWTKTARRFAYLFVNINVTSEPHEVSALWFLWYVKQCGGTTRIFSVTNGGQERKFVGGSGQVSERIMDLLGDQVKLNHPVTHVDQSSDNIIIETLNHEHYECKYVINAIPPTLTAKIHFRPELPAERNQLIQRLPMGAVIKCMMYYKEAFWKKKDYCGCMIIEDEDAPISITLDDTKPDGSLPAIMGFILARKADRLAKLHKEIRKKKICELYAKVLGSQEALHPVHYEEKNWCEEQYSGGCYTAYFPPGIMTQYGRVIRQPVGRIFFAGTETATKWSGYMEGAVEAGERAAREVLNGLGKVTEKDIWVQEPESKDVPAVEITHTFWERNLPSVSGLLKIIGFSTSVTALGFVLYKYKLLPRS

Rattus norvegicus [3] = experiment: Toxicity in Sprague-Dawley rat at 600 mg/kg/day, po after 14 days; assay type: organism-based; parameters: route oral; details: in vivo, 336 h; procedure, shortened: as §1
Canis familiaris [4] = experiment: Bioavailability in dog at 20 mg/kg, po; assay type: ADME, organism-based, Canis lupus familiaris; details: in vivo
Staphylococcus aureus [5] = experiment: Antibacterial activity against Staphylococcus aureus UC76 in po dosed CD1 mouse systemic infection model assessed as mortality after 7 days; assay type: functional
Cytochrome P450 1A2 = target: T2, Cytochrome P450 1A2 (Homo sapiens, UniProt P05177); experiment: Inhibition of human liver microsome CYP1A2; assay type: ADME, microsomes
T2 sequence (P05177 whole entry): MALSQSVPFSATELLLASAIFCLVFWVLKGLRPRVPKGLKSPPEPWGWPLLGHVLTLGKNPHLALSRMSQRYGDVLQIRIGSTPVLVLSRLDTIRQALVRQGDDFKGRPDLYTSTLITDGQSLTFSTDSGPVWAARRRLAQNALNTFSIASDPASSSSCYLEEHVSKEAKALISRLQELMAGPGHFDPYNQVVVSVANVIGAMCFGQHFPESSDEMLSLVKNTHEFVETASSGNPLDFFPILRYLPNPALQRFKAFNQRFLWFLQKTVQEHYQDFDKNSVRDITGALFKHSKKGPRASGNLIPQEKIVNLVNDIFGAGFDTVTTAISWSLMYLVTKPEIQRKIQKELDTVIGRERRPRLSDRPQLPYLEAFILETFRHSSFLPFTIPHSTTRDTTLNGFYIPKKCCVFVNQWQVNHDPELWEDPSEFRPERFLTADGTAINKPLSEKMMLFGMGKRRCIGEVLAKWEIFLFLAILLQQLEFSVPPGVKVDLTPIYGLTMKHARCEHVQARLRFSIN
Procedure, shortened: (§3)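 Done in duplicate with 0.03-0.2 mg/mL human liver microsomes, 1 mM NADPH and 50 mM potassium phosphate, pH 7.4. Probe substrates: 30 µM phenacetin (1A2), 7.5 µM diclofenac (2C9), 50 µM […], 10 µM dextromethorphan (2D6), and 50 µM phenacetin, 50 µM midazolam or 1.5 µM felodipine (3A4). Drug was tested at 0-1000 µM. Reactions were quenched with ice-cold acetonitrile after 7-30 min and analysed by LC/MS.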

Cytochrome P450 2C9 = Cytochrome P450 2C9 (Homo sapiens, UniProt P11712); experiment: Inhibition of human liver microsome CYP2C9; assay type: ADME, microsomes; procedure, shortened: as §3
Chain of Cytochrome P450 2C9 (P11712 whole entry): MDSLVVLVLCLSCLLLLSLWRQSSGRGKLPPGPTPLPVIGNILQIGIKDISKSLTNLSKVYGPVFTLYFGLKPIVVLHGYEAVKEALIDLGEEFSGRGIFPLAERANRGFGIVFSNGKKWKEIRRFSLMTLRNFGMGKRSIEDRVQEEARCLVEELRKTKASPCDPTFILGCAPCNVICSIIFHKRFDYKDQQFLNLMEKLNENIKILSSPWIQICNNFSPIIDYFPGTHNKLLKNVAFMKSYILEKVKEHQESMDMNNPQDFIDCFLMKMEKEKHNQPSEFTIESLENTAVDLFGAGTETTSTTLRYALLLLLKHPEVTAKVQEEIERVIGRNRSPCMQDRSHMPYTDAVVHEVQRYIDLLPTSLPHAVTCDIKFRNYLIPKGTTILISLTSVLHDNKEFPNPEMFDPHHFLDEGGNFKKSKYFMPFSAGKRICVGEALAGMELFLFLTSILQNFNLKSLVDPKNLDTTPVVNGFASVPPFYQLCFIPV

Staphylococcus aureus [6] = experiment: Antibacterial activity against […] in po dosed CD1 mouse systemic infection model assessed as mortality after 7 days; assay type: functional
[7] = Cmax in dog at 20 mg/kg, po; assay type: ADME, organism-based, Canis lupus familiaris; parameters: dose 20 mg/kg, route oral; details: in vivo
Staphylococcus = experiment: Bacteriostatic activity against Staphylococcus after 48 hrs by time kill study; assay type: functional, organism-based
Staphylococcus aureus [8] = experiment: Antibacterial activity against methicillin-resistant Staphylococcus aureus SA1417 in po dosed CD1 mouse systemic infection model assessed as mortality after 7 days; assay type: functional
Canis familiaris [9] = experiment: AUC in dog at 20 mg/kg, po; assay type: ADME, organism-based, Canis lupus familiaris, Plasma; parameters: dose 20 mg/kg, route oral; details: in vivo
Cytochrome P450 3A4 = Cytochrome P450 3A4 (Homo sapiens, UniProt P08684); experiment: Inhibition of human liver microsome CYP3A4; assay type: ADME, microsomes; procedure, shortened: as §3
Chain of Cytochrome P450 3A4 (P08684 whole entry): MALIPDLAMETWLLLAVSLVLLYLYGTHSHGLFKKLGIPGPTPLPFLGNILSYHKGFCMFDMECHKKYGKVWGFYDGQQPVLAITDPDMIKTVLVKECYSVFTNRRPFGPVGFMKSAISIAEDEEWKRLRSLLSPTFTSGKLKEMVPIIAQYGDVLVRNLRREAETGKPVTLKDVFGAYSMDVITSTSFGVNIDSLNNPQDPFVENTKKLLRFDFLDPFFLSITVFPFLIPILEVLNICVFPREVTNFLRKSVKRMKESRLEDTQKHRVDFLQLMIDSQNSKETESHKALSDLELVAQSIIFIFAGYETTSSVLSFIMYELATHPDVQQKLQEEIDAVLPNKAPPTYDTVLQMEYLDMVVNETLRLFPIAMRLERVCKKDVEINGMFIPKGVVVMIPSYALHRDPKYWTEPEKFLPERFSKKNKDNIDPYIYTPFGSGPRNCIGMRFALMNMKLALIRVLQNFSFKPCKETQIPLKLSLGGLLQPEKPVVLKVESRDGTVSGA

Rattus norvegicus [10] = experiment: AUC in Sprague-Dawley rat at 20 mg/kg, po; assay type: ADME, organism-based, Plasma; parameters: dose 20 mg/kg, route oral; details: in vivo
[11] = Volume of distribution at steady state in Sprague-Dawley rat at 10 mg/kg, iv; assay type: ADME, organism-based; parameters: dose 10 mg/kg, route intravenous; details: in vivo, read-out: Vdss
[12] = AUC (0 to 24 hrs) in Sprague-Dawley rat plasma at 600 mg/kg/day, po after 14 days; assay type: ADME, organism-based; parameters: dose 600 mg/kg/day, time < 24 hr, route oral; procedure, shortened: as §1
Staphylococcus aureus [13] = experiment: Antibacterial activity against levofloxacin-oxacillin-resistant Staphylococcus aureus UC76 SA1 by micro-broth technology; assay type: functional
Procedure, shortened: (§4)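 Drug-resistant panel strains (levofloxacin/oxacillin-resistant S. aureus, levofloxacin/penicillin-resistant S. pneumoniae, vancomycin-resistant E. faecalis and E. faecium). Broth microdilution MIC in µg/mL; value reported as MIC90 across the strains of each resistant group.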

Enterococcus = experiment: Bacteriostatic activity against Enterococcus after 48 hrs by time kill study; assay type: functional, organism-based
[14] = Cmax in Sprague-Dawley rat at 20 mg/kg, po; assay type: ADME, organism-based; parameters: dose 20 mg/kg, route oral; details: in vivo
Rattus norvegicus [15] = experiment: Effect on hematology in Sprague-Dawley rat assessed as increase in hemoglobin at 600 mg/kg/day, po after 14 days; assay type: ADME, organism-based; parameters: route oral; details: in vivo, 336 h; procedure, shortened: as §1
Escherichia coli = experiment: Inhibition of protein synthesis in Escherichia coli by cell-free transcription-translation assay; assay type: functional
Procedure, shortened: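 E. coli cell-free coupled transcription/translation run in microtiter format with a luciferase reporter; luminescence was the read-out for protein synthesis.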

Rattus norvegicus [16] = experiment: Effect on hematology in Sprague-Dawley rat assessed as increase in hematocrit at 600 mg/kg/day, po after 14 days; assay type: ADME, organism-based; parameters: route oral; details: in vivo, 336 h; procedure, shortened: as §1
[17] = Half life in Sprague-Dawley rat at 20 mg/kg, po; assay type: ADME, organism-based; parameters: dose 20 mg/kg, route oral; details: in vivo
Cytochrome P450 2C19 = Cytochrome P450 2C19 (Homo sapiens, UniProt P33261); experiment: Inhibition of human liver microsome CYP2C19; assay type: ADME, microsomes; procedure, shortened: as §3
Chain of Cytochrome P450 2C19 (P33261 whole entry): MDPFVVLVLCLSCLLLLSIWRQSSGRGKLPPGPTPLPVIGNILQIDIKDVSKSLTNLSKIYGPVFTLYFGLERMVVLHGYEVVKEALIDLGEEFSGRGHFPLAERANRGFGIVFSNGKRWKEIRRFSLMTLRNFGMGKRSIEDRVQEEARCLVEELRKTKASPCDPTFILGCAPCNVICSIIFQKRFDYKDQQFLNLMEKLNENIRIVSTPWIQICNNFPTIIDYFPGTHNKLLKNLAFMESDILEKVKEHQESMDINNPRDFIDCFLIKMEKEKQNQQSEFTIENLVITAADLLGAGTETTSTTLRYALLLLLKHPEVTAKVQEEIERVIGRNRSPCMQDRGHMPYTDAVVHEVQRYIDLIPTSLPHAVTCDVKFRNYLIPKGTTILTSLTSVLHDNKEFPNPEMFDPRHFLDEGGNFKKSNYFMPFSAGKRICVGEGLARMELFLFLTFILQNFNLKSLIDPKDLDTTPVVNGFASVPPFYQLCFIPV

Streptococcus pneumoniae [18] = experiment: Antibacterial activity against levofloxacin-penicillin-resistant Streptococcus pneumoniae SV1 SP3 by microbroth technology; assay type: functional; procedure, shortened: as §4
Streptococcus pneumoniae [19] = experiment: Bactericidal activity against Streptococcus pneumoniae after 48 hrs by time kill study; assay type: functional, organism-based
Procedure, shortened: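 Time-kill study: bacteria exposed continuously to drug at 2-16× the MIC and sampled over 48 h to assess eradication.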

[20] = Clearance in mouse at 4 mg/kg, iv; assay type: ADME, organism-based; parameters: dose 4 mg/kg, route intravenous; details: in vivo
[21] = AUC (0 to 24 hrs) in Sprague-Dawley rat plasma at 200 mg/kg/day, po after 14 days; assay type: ADME, organism-based; parameters: dose 200 mg/kg/day, time < 24 hr, route oral; procedure, shortened: as §1
[22] = Cmax in mouse at 20 mg/kg, po; assay type: ADME, organism-based; parameters: dose 20 mg/kg, route oral; details: in vivo
Enterococcus faecium = experiment: Antibacterial activity against vancomycin-resistant Enterococcus faecium by micro-broth technology; assay type: functional; procedure, shortened: as §4
Enterococcus faecalis = experiment: Antibacterial activity against vancomycin-resistant Enterococcus faecalis MGH2 EF1 by microbroth technology; assay type: functional; procedure, shortened: as §4
[23] = Half life in dog at 20 mg/kg, po; assay type: ADME, organism-based, Canis lupus familiaris; parameters: dose 20 mg/kg, route oral; details: in vivo
Staphylococcus aureus [24] = experiment: Antibacterial activity against methicillin-resistant Staphylococcus aureus SA1417 by micro-broth technology; assay type: functional
Rattus norvegicus [25] = experiment: Effect on hematology in Sprague-Dawley rat assessed as decrease in reticulocytes at 600 mg/kg/day, po after 14 days; assay type: ADME, organism-based; parameters: route oral; scale not given: the % may be the effect or the level left; details: in vivo, 336 h; procedure, shortened: as §1
Rattus norvegicus [26] = experiment: Bioavailability in Sprague-Dawley rat at 20 mg/kg, po; assay type: ADME, organism-based; details: in vivo
Rattus norvegicus [27] = experiment: Increase in bone marrow myeloid/erythroid ratio in Sprague-Dawley rat at 600 mg/kg/day, po after 14 days; assay type: ADME, organism-based; parameters: route oral; details: in vivo, 336 h
[28] = Half life in mouse at 20 mg/kg, po; assay type: ADME, organism-based; parameters: dose 20 mg/kg, route oral; details: in vivo
[29] = AUC in mouse at 20 mg/kg, po; assay type: ADME, organism-based; parameters: dose 20 mg/kg, route oral; details: plasma
Cytochrome P450 2D6 = Cytochrome P450 2D6 (Homo sapiens, UniProt P10635); experiment: Inhibition of human liver microsome CYP2D6; assay type: ADME, microsomes; procedure, shortened: as §3
Chain of Cytochrome P450 2D6 (P10635 whole entry): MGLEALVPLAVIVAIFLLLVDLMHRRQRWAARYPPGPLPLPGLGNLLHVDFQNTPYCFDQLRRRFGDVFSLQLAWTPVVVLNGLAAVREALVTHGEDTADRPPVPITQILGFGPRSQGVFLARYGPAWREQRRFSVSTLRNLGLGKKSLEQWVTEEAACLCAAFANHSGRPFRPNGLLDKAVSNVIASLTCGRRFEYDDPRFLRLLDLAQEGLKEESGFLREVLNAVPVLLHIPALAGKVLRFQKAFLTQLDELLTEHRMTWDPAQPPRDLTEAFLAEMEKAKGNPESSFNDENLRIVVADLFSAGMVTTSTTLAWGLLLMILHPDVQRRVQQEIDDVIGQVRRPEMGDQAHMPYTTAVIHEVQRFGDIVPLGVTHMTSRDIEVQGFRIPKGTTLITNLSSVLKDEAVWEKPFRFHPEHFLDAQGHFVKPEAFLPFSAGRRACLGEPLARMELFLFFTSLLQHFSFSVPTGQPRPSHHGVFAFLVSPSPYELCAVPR

[30] = Volume of distribution at steady state in mouse at 4 mg/kg, iv; assay type: ADME, organism-based; parameters: dose 4 mg/kg, route intravenous; details: in vivo, read-out: Vdss
Haemophilus influenzae = experiment: Antibacterial activity against Haemophilus influenzae by micro-broth technology; assay type: functional; procedure, shortened: as §2
[31] = Volume of distribution at steady state in dog at 4 mg/kg, iv; assay type: ADME, organism-based, Canis lupus familiaris; parameters: dose 4 mg/kg, route intravenous; details: in vivo, read-out: Vdss
Streptococcus pyogenes = experiment: Antibacterial activity against Streptococcus pyogenes C203 by micro-broth technology; assay type: functional

NC(=O)[C@H]1CN(c2ccc([C@H]3CC[S@+]([O-])CC3)c(F)c2)C(=O)O1
Activity (Rattus norvegicus [1]): 8%
MIC (Moraxella catarrhalis): > 8 µg/mL
IC50 [2]: 546 µM
Activity (Rattus norvegicus [3]): Toxic
F (Canis familiaris [4]): 64%
PD50 (Staphylococcus aureus [5]): 1.25 mg/kg
IC50 (Cytochrome P450 1A2): > 900 µM
IC50 (Cytochrome P450 2C9): > 900 µM
PD50 (Staphylococcus aureus [6]): <5 mg/kg
Cmax [7]: 17900 ng/mL
Activity (Staphylococcus): Active
PD50 (Staphylococcus aureus [8]): 1.7 mg/kg
AUC (Canis familiaris [9]): 76.2 µg·h/mL
IC50 (Cytochrome P450 3A4): > 900 µM
AUC (Rattus norvegicus [10]): 109 µg·h/mL
Vd [11]: 6.2 L/kg
AUC at 24 h [12]: 619 µg·h/mL
MIC90 (Staphylococcus aureus [13]): 2 µg/mL (≈ 5.88 µM)
Activity (Enterococcus): Active
Cmax [14]: 15900 ng/mL
Activity (Rattus norvegicus [15]): 8%
IC50 (Escherichia coli): 3.4 µM
Activity (Rattus norvegicus [16]): 8%
half-life [17]: 5.8 h
IC50 (Cytochrome P450 2C19): > 900 µM
MIC90 (Streptococcus pneumoniae [18]): 2 µg/mL (≈ 5.88 µM)
Activity (Streptococcus pneumoniae [19]): Active
clearance [20]: 25.2 mL/min/kg
AUC at 24 h [21]: 223 µg·h/mL
Cmax [22]: 12300 ng/mL
MIC90 (Enterococcus faecium): 4 µg/mL (≈ 11.8 µM)
MIC90 (Enterococcus faecalis): 4 µg/mL (≈ 11.8 µM)
half-life [23]: 6.2 h
MIC (Staphylococcus aureus [24]): 4 µg/mL (≈ 11.8 µM)
Activity (Rattus norvegicus [25]): 62%
F (Rattus norvegicus [26]): 83%
Ratio (Rattus norvegicus [27]): 4.5
half-life [28]: 1.5 h
AUC [29]: 48.3 µg·h/mL
IC50 (Cytochrome P450 2D6): > 900 µM
Vd [30]: 3.3 L/kg
MIC (Haemophilus influenzae): > 8 µg/mL
Vd [31]: 0.7 L/kg
MIC (Streptococcus pyogenes): 4 µg/mL (≈ 11.8 µM)

NC(=O)[C@H]1CN(c2ccc(C3CCOCC3)c(F)c2)C(=O)O1
MIC (Moraxella catarrhalis): > 8 µg/mL
IC50 [2]: 58 µM
MIC (Staphylococcus aureus [13]): 4 µg/mL (≈ 13 µM)
IC50 (Escherichia coli): 6.1 µM
MIC (Streptococcus pneumoniae [18]): 2 µg/mL (≈ 6.49 µM)
MIC (Enterococcus faecium): 8 µg/mL (≈ 25.9 µM)
MIC (Enterococcus faecalis): 4 µg/mL (≈ 13 µM)
MIC (Haemophilus influenzae): > 8 µg/mL

Reference: ChEMBL document CHEMBL1138317, “Antibacterial oxazolidinones possessing a novel C-5 side chain. (5R)-trans-3-[3-Fluoro-4- (1-oxotetrahydrothiopyran-4-yl)phenyl]-2- oxooxazolidine-5-carboxylic acid amide (PF-00422602), a new lead compound” (J Med Chem, 2007)
